# Results published in ChEMBL document CHEMBL1125062, “Structure-activity relationships for the carboxy-terminus truncated analogues of angiotension II, a new class of angiotensin II antagonists” (J Med Chem, 1990).
# Where a SMILES comes first, the peptide text is derived from it. [ ]: non-standard residue; d: D form. Sar = CNCC(=O)O
# What was measured:
# Oryctolagus cuniculus = species on record: Oryctolagus cuniculus; experiment: In vitro myotropic property on the isolated rabbit aorta, expressed as pA2; format: functional; conditions: read-out: pA2 (converted)
# Method in brief: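 Aortic rings from male New Zealand white rabbits (2-2.5 kg) equilibrated 1 h, then set at ~1 g passive tension. Paired rings were used: one received cumulative AII, the other AII with the peptide added 5 min before. AII was given at 30-min intervals with Krebs washes. Responses were taken as % of control maximal contraction, and pA2 was derived by Schild analysis.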
# Rattus norvegicus [1] = experiment: In vivo activity to antagonize the effect of bolus injection of angiotensin II at 30 ng/kg in rat
# Rattus norvegicus [2] = experiment: Drinking water response evaluated in conscious rat at a dose of 500 pmol icv; format: functional
# Method in brief: (§1)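 Conscious Sprague–Dawley rats given AII 100 pmol icv to induce water drinking. Test peptide was given icv at 500 or 2500 pmol, and the drinking response was recorded.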
# Rattus norvegicus [3] = experiment: Percentage of pressor response to antagonize the effect of bolus injection of compound at a dose of 30 ug/kg per min in rat; format: functional
# Rattus norvegicus [4] = experiment: Variation in mean arterial pressure after 10 min of antagonist infusion at a dose of 10 ug/kg
# Rattus norvegicus [5] = experiment: In vivo activity to antagonize the effect of bolus injection of compound at 30 ug/kg in rat; format: functional; conditions: in the assay text read “angiotensin II at 30 ng/kg” for “compound at 30 ug/kg”
# Method in brief: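 Male Sprague-Dawley rats (240-400 g) under Inactin (100 mg/kg ip), ganglion-blocked with mecamylamine 3 mg/kg iv and atropine ip. AII 30 ng/kg iv bolus was given four times at 10-min intervals as baseline. Peptide was infused iv for 20 min, then AII was rechallenged. Endpoint was the smallest infusion dose (µg/kg per min) fully blocking the bolus, with time to ~50% recovery after infusion stopped.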
# Rattus norvegicus [6] = experiment: Variation of MAP induced bolus injection of 100 ug/kg of compound during infusion in rat reported as % of control (100) at a dose of 10 ug/kg; format: functional
# Method in brief: (§2)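 Same ganglion-blocked, Inactin-anaesthetized rat preparation, with MAP recorded via femoral artery catheter. Antagonist was infused iv for 20 min at 10, 30, 60 or 100 µg/kg per min before AII 30 ng/kg iv bolus challenge. After infusion stopped, AII was repeated at 5-10-min intervals for 1 h. The pressor response was expressed as % of control at 5-60 min, mean ± SEM, n = 2-6.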
# Rattus norvegicus [7] = experiment: Variation of MAP induced bolus injection of 30 ng/kg of compound during infusion in rat reported as % of control (100) at a dose of 30 ug/kg; format: functional; conditions: in the assay text read “10 ug/kg” for “30 ug/kg”; method in brief: as §2
# Rattus norvegicus [8] = experiment: Variation in mean arterial pressure after 5 min of antagonist infusion at a dose of 10 ug/kg
# Rattus norvegicus [9] = experiment: Variation in mean arterial pressure after 40 min of antagonist infusion at a dose of 30 ug/kg
# Rattus norvegicus [10] = experiment: Variation in mean arterial pressure after 20 min of antagonist infusion at a dose of 10 ug/kg
# Rattus norvegicus [11] = experiment: Variation in mean arterial pressure after 60 min of antagonist infusion at a dose of 10 ug/kg
# Rattus norvegicus [12] = experiment: Variation in mean arterial pressure after 40 min of antagonist infusion at a dose of 10 ug/kg
# Rattus norvegicus [13] = species on record: Rattus norvegicus; experiment: In vitro myotropic property in rat stomach, expressed as pA2; format: functional; conditions: read-out: pA2 (converted)
# Rattus norvegicus [14] = species on record: Rattus norvegicus; experiment: In vitro myotropic property in rat isolated uterus, expressed as pA2; format: functional; conditions: read-out: pA2 (converted)
# Rattus norvegicus [15] = experiment: In vivo activity to antagonize the effect of bolus injection of angiotensin II at 30 ng/kg in rat; remark: listed apart in the source
# Rattus norvegicus [16] = experiment: Percentage of pressor response to antagonize the effect of bolus injection of compound at a dose of 30 ug/kg/min in rat; format: functional
# Rattus norvegicus [17] = experiment: Variation in mean arterial pressure after 40 min of antagonist infusion at a dose of 10 ug/kg; remark: listed apart in the source
# Rattus norvegicus [18] = experiment: Variation in mean arterial pressure after 5 min of antagonist infusion at a dose of 10 ug/kg; remark: listed apart in the source
# Rattus norvegicus [19] = experiment: Variation in mean arterial pressure after 20 min of antagonist infusion at a dose of 10 ug/kg; remark: listed apart in the source
# Rattus norvegicus [20] = experiment: Variation in mean arterial pressure after 10 min of antagonist infusion at a dose of 10 ug/kg; remark: listed apart in the source
# Rattus norvegicus [21] = experiment: Variation in mean arterial pressure after 60 min of antagonist infusion at a dose of 10 ug/kg; remark: listed apart in the source
# Rattus norvegicus [22] = experiment: Variation of MAP induced bolus injection of 60 ug/kg of compound during infusion in rat reported as % of control (100) at a dose of 10 ug/kg; format: functional; method in brief: as §2
# Rattus norvegicus [23] = experiment: Drinking water response evaluated in conscious rat at a dose of 2500 pmol icv; format: functional; method in brief: as §1
compound,measurement,setting,value
H-DRVYIH-NH2,Kb,Oryctolagus cuniculus,> 1000 nM
CC[C@H](C)[C@H](NC(=O)[C@H](Cc1ccc(O)cc1)NC(=O)[C@@H](NC(=O)[C@H](CCCN=C(N)N)NC(=O)[C@@H](N)CC(=O)O)C(C)C)C(=O)N[C@@H](Cc1c[nH]cn1)C(=O)N1CCC[C@@H]1C(=O)O,Antagonist activity,Rattus norvegicus [1],>300 µg/min/kg
same,Water intake,Rattus norvegicus [2],6.1 ml 20min-1
same,Kb,Oryctolagus cuniculus,> 1000 nM
CC[C@H](C)[C@H](NC(=O)[C@H](Cc1ccc(O)cc1)NC(=O)[C@@H](NC(=O)[C@H](CCCN=C(N)N)NC(=O)CNC)C(C)C)C(=O)N[C@@H](Cc1c[nH]cn1)C(=O)N1CCC[C@H]1C(=O)O [listing 1 of 2 here],Agonist activity,Rattus norvegicus [3],45%
same,"Pressor response, % of control",Rattus norvegicus [4],36%
same,Antagonist activity,Rattus norvegicus [5],>100 µg/min/kg
same,Control,Rattus norvegicus [6],9%
CNCC(=O)N[C@@H](CCCN=C(N)N)C(=O)N[C@H](C(=O)N[C@@H](Cc1ccc(O)cc1)C(=O)N[C@H](C(=O)N[C@@H](Cc1c[nH]cn1)C(=O)N1CCC[C@H]1C(=O)N[C@@H](C)C(=O)O)C(C)C)C(C)C [listing 1 of 2 here],Control,Rattus norvegicus [7],0%
same,MAP,Rattus norvegicus [8],29%
same,"Pressor response, % of control",Rattus norvegicus [9],96%
same,"Pressor response, % of control",Rattus norvegicus [4],50%
same,Antagonist activity,Rattus norvegicus [5],10 µg/min/kg
same,Control,Rattus norvegicus [6]; in the assay text read “30 ng/kg of angiotensin II” for “100 ug/kg of compound”,0%
same,"Pressor response, % of control",Rattus norvegicus [10],78%
same,MAP,Rattus norvegicus [11],94%
same,"Pressor response, % of control",Rattus norvegicus [12],96%
CNCC(=O)N[C@@H](CCCN=C(N)N)C(=O)N[C@H](C(=O)N[C@@H](Cc1ccc(O)cc1)C(=O)N[C@H](C(=O)N[C@@H](Cc1c[nH]cn1)C(=O)N1CCC[C@H]1C(=O)N[C@@H](C)C(=O)O)C(C)C)C(C)C [listing 2 of 2 here],Kb,Rattus norvegicus [13],5.01 nM
CC[C@H](C)[C@H](NC(=O)[C@H](Cc1ccc(O)cc1)NC(=O)[C@@H](NC(=O)[C@H](CCCN=C(N)N)NC(=O)[C@@H](N)CC(=O)O)C(C)C)C(=O)N[C@@H](Cc1c[nH]cn1)C(=O)N(C)CC(N)=O (H-DRVYIH[Sar]-NH2),Kb,Oryctolagus cuniculus,> 1000 nM
CC[C@H](C)[C@H](NC(=O)[C@H](Cc1ccc(O)cc1)NC(=O)[C@@H](NC(=O)[C@H](CCCN=C(N)N)NC(=O)CNC)C(C)C)C(=O)N[C@@H](Cc1c[nH]cn1)C(=O)N(C)CC(N)=O (H-[Sar]RVYIH[Sar]-NH2),Kb,Oryctolagus cuniculus,> 1000 nM
CC[C@H](C)[C@H](NC(=O)[C@H](Cc1ccc(O)cc1)NC(=O)[C@@H](NC(=O)[C@H](CCCN=C(N)N)NC(=O)CNC)C(C)C)C(=O)N[C@@H](Cc1c[nH]cn1)C(=O)N(C)C (H-[Sar]RVYIH-NMe2) [listing 1 of 2 here],Kb,Oryctolagus cuniculus,89.1 nM
CC[C@H](C)[C@H](NC(=O)[C@H](Cc1ccc(OC)cc1)NC(=O)[C@@H](NC(=O)[C@H](CCCN=C(N)N)NC(=O)CNC)C(C)C)C(=O)N[C@@H](Cc1c[nH]cn1)C(=O)N1CCC[C@H]1C(=O)N[C@@H](Cc1ccccc1)C(=O)O,Agonist activity,Rattus norvegicus [3],60%
same,Kb,Rattus norvegicus [14],25.1 nM
same,Antagonist activity,Rattus norvegicus [15],30 µg/min/kg
same,Water intake,Rattus norvegicus [2],3.1 ml 20min-1
CC[C@H](C)[C@H](NC(=O)[C@H](Cc1ccc(O)cc1)NC(=O)[C@@H](NC(=O)[C@H](CCCN=C(N)N)NC(=O)CNC)C(C)C)C(=O)N[C@@H](Cc1c[nH]cn1)C(=O)N1CCC[C@H]1C(=O)O [listing 2 of 2 here],Kb,Oryctolagus cuniculus,31.6 nM
CC[C@H](C)[C@H](NC(=O)[C@H](Cc1ccc(O)cc1)NC(=O)[C@@H](NC(=O)[C@H](CCCN=C(N)N)NC(=O)CNC)C(C)C)C(=O)N[C@@H](Cc1c[nH]cn1)C(N)=O (H-[Sar]RVYIH-NH2),Kb,Oryctolagus cuniculus,> 1000 nM
CC[C@H](C)[C@H](NC(=O)[C@H](Cc1ccc(O)cc1)NC(=O)[C@@H](NC(=O)[C@H](CCCN=C(N)N)NC(=O)CNC)C(C)C)C(=O)N[C@@H](Cc1c[nH]cn1)C(=O)N1CCC[C@H]1C(N)=O [listing 1 of 2 here],Kb,Oryctolagus cuniculus,25.1 nM
CC[C@H](C)[C@H](NC(=O)[C@H](Cc1ccc(OC)cc1)NC(=O)[C@@H](NC(=O)[C@H](CCCN=C(N)N)NC(=O)CNC)C(C)C)C(=O)N[C@@H](Cc1c[nH]cn1)C(=O)N1CCC[C@H]1C(N)=O [listing 1 of 2 here],Kb,Oryctolagus cuniculus,20 nM
CC[C@H](C)[C@H](NC(=O)[C@H](Cc1ccc(OC)cc1)NC(=O)[C@@H](NC(=O)[C@H](CCCN=C(N)N)NC(=O)CNC)C(C)C)C(=O)N[C@@H](Cc1c[nH]cn1)C(=O)N1CCC[C@H]1C(N)=O [listing 2 of 2 here],MAP,Rattus norvegicus [8],70%
same,"Pressor response, % of control",Rattus norvegicus [4],86%
same,Antagonist activity,Rattus norvegicus [5],>100 µg/min/kg
same,Control,Rattus norvegicus [6],19%
same,Agonist activity,Rattus norvegicus [16],65%
same,"Pressor response, % of control",Rattus norvegicus [10],89%
same,MAP,Rattus norvegicus [11],100%
same,"Pressor response, % of control",Rattus norvegicus [12],91%
CC[C@H](C)[C@H](NC(=O)[C@H](Cc1ccc(O)cc1)NC(=O)[C@@H](NC(=O)[C@H](CCCN=C(N)N)NC(=O)CNC)C(C)C)C(=O)N[C@@H](Cc1c[nH]cn1)C(=O)NCC(N)=O (H-[Sar]RVYIHG-NH2),Kb,Oryctolagus cuniculus,> 1000 nM
CC[C@H](C)[C@H](NC(=O)[C@H](Cc1ccc(O)cc1)NC(=O)[C@@H](NC(=O)[C@H](CCCN=C(N)N)NC(=O)CNC)C(C)C)C(=O)N[C@@H](Cc1c[nH]cn1)C(=O)N(C)C (H-[Sar]RVYIH-NMe2) [listing 2 of 2 here],Agonist activity,Rattus norvegicus [3],50%
same,"Pressor response, % of control",Rattus norvegicus [17],67%
same,Antagonist activity,Rattus norvegicus [5],100 µg/min/kg
same,Control,Rattus norvegicus [6],5%
same,"Pressor response, % of control",Rattus norvegicus [18],10%
same,"Pressor response, % of control",Rattus norvegicus [19],28%
same,"Pressor response, % of control",Rattus norvegicus [20],13%
same,MAP,Rattus norvegicus [21],82%
CC[C@H](C)[C@H](NC(=O)[C@H](Cc1ccc(O)cc1)NC(=O)[C@@H](NC(=O)[C@H](CCCN=C(N)N)NC(=O)CNC)C(C)C)C(=O)N[C@@H](Cc1c[nH]cn1)C(=O)N1CCC[C@H]1C(N)=O [listing 2 of 2 here],Control,Rattus norvegicus [22],6%
same,Antagonist activity,Rattus norvegicus [5],60 µg/min/kg
same,Water intake,Rattus norvegicus [2],10 ml 20min-1
same,Water intake,Rattus norvegicus [23],10.8 ml 20min-1
same,Agonist activity,Rattus norvegicus [16],60%
